An excerpt weighted towards active compounds, which were near 2.9% of everything screened.
Cneo AK release: causes C. neoformans cell lysis | adenylate kinase release luminescence, 4 h; normalised: neutral wells 0, clomiphene wells 100 | 360,000 tested, 0.2% active | lysis activity, % at 15 µM;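 active = mean lysis activity across replicates of at least 80%, whatever share of replicates individually reach that level; inactive = mean lysis activity below 80%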
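Material: C. neoformans cells; Schedule: 4 h static compound exposure, 37 °C, read 1 h post-reagent; Measured by: adenylate kinase release luminescence; Read-out: signal increase indicating cell lysis; Controls: Clomiphene as positive lysis control.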
Env fusion inh: blocks HIV Env-driven cell-cell fusion. inhibition, % at 12.3 µM. HeLa-JRFL Env/CEM21 cell fusion, luciferase. 360,000 tested, 1.1% active;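 active = mean replicate inhibition score of at least 50 and every replicate individually at or above 50; inconclusive = only one of the two criteria met; inactive = mean below 50 and not all replicates reaching 50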
dFosB act: enhances mouse delta FosB homodimer DNA binding; P13346; 340,000 tested, 0.99% active; AID 493131; activation, % at 25 µM; purified delta FosB, TAMRA-CDK5 oligo fluorescence polarization; percent of positive-control signal above neutral wells;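 active = mean activation above about 17%, with every replicate also reaching it, limit read from the data, passing the limit was not always enough; inconclusive = only one of the two conditions met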
Target sequence (P13346 whole entry, looked up): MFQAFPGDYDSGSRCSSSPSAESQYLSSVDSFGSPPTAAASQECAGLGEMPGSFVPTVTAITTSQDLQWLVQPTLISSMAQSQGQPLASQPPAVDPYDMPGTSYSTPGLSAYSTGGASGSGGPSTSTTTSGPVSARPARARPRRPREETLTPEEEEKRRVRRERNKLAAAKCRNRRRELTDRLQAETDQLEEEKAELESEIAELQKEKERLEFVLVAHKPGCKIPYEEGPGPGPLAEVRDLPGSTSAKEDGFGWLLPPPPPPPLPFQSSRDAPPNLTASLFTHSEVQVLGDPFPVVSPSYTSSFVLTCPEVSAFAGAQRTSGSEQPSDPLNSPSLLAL
INS-1E GSIS act: primary screen for activators of insulin secretion dependent on glucose, INS-1E cells, GLuc reporter luminescence; 370,000 tested, 0.61% active; activation, % at 16.6 µM; INS-1E GLuc reporter insulin secretion, 2-3 h; AID 743287;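 active = lowest replicate activation of at least 40%, so every replicate reaches that level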
PAX8 reporter: PAX8 transcriptional activity inhibition; RMG-I TPO-luciferase reporter, SteadyGlo, 24 h; inhibition, % at 12.6 µM; 360,000 tested, 1.2% active;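 active = mean replicate inhibition at least 60% with every replicate also reaching 60%; inconclusive = only one of the two criteria is met; inactive = mean below 60% and not all replicates reaching 60%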;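 note: luciferase light reporting Pax8 driven TPO promoter activity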
CDK5 inh: blocks human CDK5/p35 kinase activity; Q00535+Q15078; Recombinant CDK5/p35, ADP-Glo luminescence, 60 min; inhibition, % at 10 µM; 330,000 tested, 0.01% active; AID 488839;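 active = highest replicate inhibition of at least 50% and at least 75% of replicates reaching 50%; inconclusive = only one of the two criteria met; inactive = both criteria failed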
Hits are given with their value; – = inactive; ? = inconclusive; · = no result shown; [ ] = dose if it differs, or a comment.

SMILES	Cneo AK release	Env fusion inh	dFosB act	INS-1E GSIS act	PAX8 reporter	CDK5 inh
C[C@@H]1CN([C@H](C)CO)C(=O)c2cc(NC(=O)C3CCCCC3)ccc2O[C@@H](C)CCCCO[C@@H]1CN(C)S(=O)(=O)c1cccs1	–	–	·	–	·	·
COC(=O)c1cccc(NC(=O)Nc2ccc(Cl)cc2)c1	–	–	–	–	–	–
C[C@@H]1CCCCO[C@H](CN(C)Cc2ccc(Cl)c(Cl)c2)[C@@H](C)CN([C@@H](C)CO)C(=O)c2cc(NS(=O)(=O)c3ccccc3)ccc2O1	–	–	·	·	103.5	·
Oc1c(N=Nc2ccc(F)cc2)ccc2ccccc12	–	–	–	–	–	–
C[C@H](CO)N1C[C@H](C)[C@H](CN(C)Cc2ccc(C(=O)Nc3ccccc3N)cc2)Oc2ccc(N(C)C)cc2C1=O	–	–	·	–	76	·
COC(=O)c1ccc(-c2ccc(OC)c([C@H]3[C@H]4C=CC[C@@H](C)[C@@H]4C(=O)N3Cc3ccccc3)c2)cc1	–	64	–	–	–	–
Fc1ccc(CN2[C@@H]3CNC[C@H]2C3c2ccc(-c3ccncc3)cc2)cc1 (stereo not given in full)	·	·	·	–	–	·
CCN1CCN(c2ccc(S(=O)(=O)N3CCCCC3)cc2NC(=O)c2cc3ccccc3o2)CC1	–	–	–	46	–	–
Cc1ccnc(NS(=O)(=O)c2ccc(NC(=O)Cc3ccccc3)cc2)n1	–	·	–	–	–	–
COc1ccc(CCNC(=O)C(=O)c2c[nH]c3ccccc23)cc1OC	–	–	–	–	–	–
C[C@@H]1CN([C@@H](C)CO)C(=O)c2cc(NC(=O)C3CC3)ccc2O[C@H]1CN(C)Cc1ccc2c(c1)OCO2	101	–	·	–	–	·
O=C1C(Cl)=C(NCCc2ccccc2)C(=O)c2ccccc21	–	–	–	–	–	–
CC1=Nc2ccccc2N=C(NC(=O)c2ccccc2)C1c1ccc(Cl)cc1 (stereo not given)	–	69	–	–	–	–
Fc1ccc2cnc(-c3ccccc3)c(-c3ccc(C(F)(F)F)cc3)c2c1	–	–	–	–	–	–
C[C@@H]1CCCCO[C@H](CN(C)Cc2ccc(C(F)(F)F)cc2)[C@@H](C)CN([C@H](C)CO)C(=O)c2cc(NC(=O)Cc3ccccc3)ccc2O1	–	–	·	–	–	·
CC(C)(C)c1nc(C(C)(C)C)c(Br)c(=O)[nH]1	·	72	–	–	–	–
CN1C(=O)c2cc(NC(=O)c3cccs3)ccc2OC[C@H]2O[C@@H](CC(=O)N3CCOCC3)CC[C@H]21	–	–	·	–	–	·
COc1ccc(C(O)(CCC(C)C)C(CN2CCOCC2)c2ccccc2)cc1 (stereo not given)	–	73	–	–	–	–
COC(=O)[C@@]1(Cc2ccccc2CN=[N+]=[N-])COC(c2ccc(OCCCO)cc2)=N1	–	–	·	·	–	·
Cc1noc(C)c1S(=O)(=O)N(C)C[C@@H]1Oc2ccc(NC(=O)Nc3ccc(C(F)(F)F)cc3)cc2CC(=O)N([C@H](C)CO)C[C@@H]1C	–	60[16.7 µM]	·	–	–	·
CCOC(=O)c1c(C)[nH]c(C(=O)OCc2ccccc2)c1C	–	–	–	–	–	–
O=[N+]([O-])c1ccc(/C=N/Nc2nc(N3CCCCC3)nc(N3CCCCC3)n2)cc1	·	–	–	–	–	–
CC(C)CC#Cc1cnc2c(c1)C(=O)N([C@H](C)CO)C[C@@H](C)[C@H](CN(C)S(=O)(=O)c1cccs1)O2	–	–	·	–	·	·
CCN(CC(O)Cn1c2ccccc2c2ccccc21)S(=O)(=O)c1ccc(C)cc1 (stereo not given)	–	56	–	–	–	·
N#C[C@H]1[C@@H](c2ccc(-c3cccc(F)c3)cc2)[C@H](CO)N1C(=O)NC1CCCC1	–	–	·	–	–	·
SMILES	Cneo AK release	Env fusion inh	dFosB act	INS-1E GSIS act	PAX8 reporter	CDK5 inh
OCCNCCOc1ccccc1-c1ccccc1	–	–	–	·	–	–
O=C(C[C@@H]1C[C@H]2c3cc(NC(=O)Nc4ccc(C(F)(F)F)cc4)ccc3O[C@H]2[C@H](CO)O1)NCc1ccc2c(c1)OCO2	–	–	·	–	–	·
C[C@@H]1CN([C@@H](C)CO)C(=O)c2cccc(NS(=O)(=O)c3ccc(F)cc3)c2O[C@@H]1CN(C)Cc1ccc(-c2ccccc2)cc1	–	75[16.7 µM]	·	–	75	·
CC(C)c1cn(CC[C@@H]2CC[C@@H](NC(=O)C3CCC3)[C@H](CO)O2)nn1	–	–	·	–	–	·
C=CCn1c(SC2CCOC2=O)nc2sc(CC)cc2c1=O (stereo not given)	–	·	–	58.6	·	–
CCCNC(=O)[C@H]1[C@H](CO)[C@H]2Cn3c(ccc(-c4ccccc4F)c3=O)[C@H]2N1C	·	·	·	–	·	·
O=C(CNS(=O)(=O)c1ccc(Br)cc1Cl)OCC(=O)c1ccc[nH]1	–	–	–	–	–	–
O=C1[C@H](Cc2ccccc2)NCCCC[C@H](c2ccc(Cl)cc2)N1Cc1ccccc1	–	86	–	–	–	–
C[C@@H]1CCCCO[C@H](CN(C)Cc2ccncc2)[C@@H](C)CN([C@H](C)CO)C(=O)c2cc(N(C)C)ccc2O1	110	–	·	–	–	·
Cc1ccc(-n2c(-c3ccccc3)c[n+]3c2CCC3)cc1	·	62	–	–	–	–
O=C(c1ccco1)N(Cc1ccc(Cl)cc1)C1CCS(=O)(=O)C1 (stereo not given)	–	–	–	41.7	–	–
C[C@@H]1CN([C@H](C)CO)C(=O)c2cc(N(C)C)ccc2O[C@@H]1CN(C)C(=O)Nc1ccc(C(F)(F)F)cc1	107	·	·	–	–	·
CC(C)NC(=O)N(C)C[C@@H]1OCCCC[C@@H](C)Oc2ccc(N(C)C)cc2C(=O)N([C@H](C)CO)C[C@H]1C	·	–	·	–	–	·
COc1ccc(-n2c(-c3ccc(Br)cc3)c[n+]3c2CCC3)cc1	–	–	–	–	80	–
C[C@H]1CN(C)C(=O)Cc2cc(NS(C)(=O)=O)ccc2O[C@@H]1CN(C)C	·	·	·	–	·	·
CCOc1ccc(CCNC(=O)COC(=O)c2nc(Cl)ccc2Cl)cc1OCC	–	–	–	44	–	–
COc1cc2c(cc1OC)-c1cc(NCc3ccccn3)nc(=O)n1CC2	–	·	–	63	·	–
CC(=O)Nc1ccccc1OCC(=O)N(Cc1ccccc1)C(C)C	–	61	–	–	–	–
COc1ccccc1-c1ccc(C2[C@@H]3CN(S(=O)(=O)c4ccc(F)cc4)C[C@H]2N3)cc1 (stereo not given in full)	·	·	·	–	–	·
O=C(C[C@@H]1CC[C@@H]2[C@H](COC[C@H](O)CN2Cc2ccncc2)O1)NCC1CC1	–	·	·	–	–	·

Screens (PubChem)
